Experimental data as given in the EternaBench riboswitch data.

Tested on: MS2 coat protein
Assay: apparent Kd, MS2 coat protein; higher = weaker binding; RNA-MaP array; theophylline 2 mM where present
Outline: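 The titrant was SNAP-549-labelled MS2 coat protein, run from 0.7 or 1.5 nM in doubling steps to 3 µM. It was applied to designs transcribed by stalled E. coli RNA polymerase on Illumina sequencing-chip clusters, without ligand first and then with constant ligand, in 100 mM Tris-HCl pH 7.5, 80 mM KCl, 4 mM MgCl2, BSA, DTT, yeast tRNA and Tween-20. The apparent Kd is the median of filtered per-cluster binding-curve fits, with green signal normalised to red-channel RNA signal and control-cluster median Fmax.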

[1] = designed as: OFF switch for theophylline, no ligand
[2] = ligand present: theophylline, designed as: OFF switch for theophylline
[3] = designed as: ON switch for theophylline, no ligand
[4] = ligand present: theophylline, designed as: ON switch for theophylline

For “ACAUGAGGAUCACCCAUGUGGCGACUUGAUACCAGACCCGCACUAGUCCCUUGGCAGCAACUACGUGUGGGACACCCAUGUUAAG”, which “apparent Kd” value [1] is on record?
The value was 0.0169 µM.

And the “apparent Kd” value [2]?
The value was 0.022 µM.

How did the “apparent Kd” value [1] turn out when “GUUAUGGACCUGGAUACCAGCUGGUACAAGGGCGGUCUACAUGAGGAUCACCCAUGUGUCAGCCCUUGGCAGCCAGCAACCCACU” was run?
The value was 0.00988 µM.

What about the “apparent Kd” value [2] of the same sequence?
Its value is 0.0114 µM.

Which “apparent Kd” value [1] does the source give for “AGCCUCAUACAUGAGGAUCACCCAUGUGAUACCAGUCAGGAAACUGACCCUUGGCAGCGCAUGAGGAUCACCCAUGCGCGAGGCA” here?
Its value is 0.0597 µM.

What about the “apparent Kd” value [2] of the same sequence?
Its value is 0.113 µM.

With “CUGCUACAUGAGGAUCACCCAUGUGGAGAUACCAGCCUGAACGAUGGCCCUUGGCAGCUCUUAGCUGGUGAUCAUAUAUUUCAGA” as the sequence, how does the “apparent Kd” value [1] read?
The value was 0.0305 µM.

What about the “apparent Kd” value [2] of the same sequence?
Its value is 0.146 µM.

With “AUCGUACCUGAUGAUACCAGCAUGUGCUCGUAACAUGAGGAUCACCCAUGUGAUCAGUAAUGCCCUUGGCAGCAUGAUCGGUACA” as the sequence, how does the “apparent Kd” value [3] read?
The value was 0.0579 µM.

And the “apparent Kd” value [4]?
The value was 0.0143 µM.

How did the “apparent Kd” value [1] turn out when “AGAAUAACACAUGAGGAUCACCCAUGUGAUACCAGCUAGGAAACUAGCCCUUGGCAGCACAUAAUCCUCAUGAAUGUGCUGAAUA” was run?
The value was 0.0704 µM.

And the “apparent Kd” value [2]?
Its value is 0.0606 µM.

How did the “apparent Kd” value [3] turn out when “GCCAGACAUGAGGAUCACCCAUGUAGCGAUACCAGCUCUGUUGUGAGCCCUUGGCAGCGCACUGGCAUCGCGGGUGAUCCUGCAU” was run?
The value was 0.0434 µM.

And the “apparent Kd” value [4]?
The value was 0.164 µM.

Which results are given for “GGUGGUGGGACGGAUACCAGCCACCGCGGCAACGCAACAUGAGGAUCACCCAUGUUGGGUGGCCCUUGGCAGCUGUCCUGCGGCG”?
apparent Kd [3]: 0.0139 µM; apparent Kd [4]: 0.0131 µM

What does the source list for “CCUGCUACGGGAAACCGUAGCAGGAAUGAUACCAGUAGGAAAGACUACCCUUGGCAGCAUGGGAAACAUGAGGAUCACCCAUGUU”?
apparent Kd [3]: 0.0563 µM; apparent Kd [4]: 0.0566 µM

How did the “apparent Kd” value [3] turn out when “AUGUCGUUGAAUAUAGCGGCUUGGAGUGAUACCAGAAUGAUCUAAUUCCCUUGGCAGCAUUACAUGAGGAUCACCCAUGUUCCAG” was run?
Its value is 0.0511 µM.

And the “apparent Kd” value [4]?
The value was 0.0397 µM.

What does the source list for “GGUGGAGGCGUGGGACUUGUCUGAACGGAUACCAGCCACAUCACGGGCCCUUGGCAGCUGUACAUGAGGAUCACCCAUGUCGGUC”?
apparent Kd [1]: 0.0323 µM; apparent Kd [2]: 0.0937 µM

What does the source list for “UCACGACGCAUGGAUACCAGCGACAUGAGGAUCACCCAUGUAUGAGGAUCAGCCAUGUUAUGCCCUUGGCAGCCACGAAGGUCAU”?
apparent Kd [1]: 0.0141 µM; apparent Kd [2]: 0.0641 µM

How did the “apparent Kd” value [1] turn out when “ACGAACGAUAGUGAUACCAGACGUACAUGAGGAUCACCCAUGUUAUACACAUGGUUUAUUGUCCCUUGGCAGCACGAUAAGUUCG” was run?
Its value is 0.225 µM.

What about the “apparent Kd” value [2] of the same sequence?
Its value is 0.287 µM.

How did the “apparent Kd” value [3] turn out when “AGAUUACAUGUUAUAAUACGGUAUACUGAUACCAGUGUUUCUAUUCACCCUUGGCAGCAGCAACAUGAGGAUCACCCAUGUAUUA” was run?
Its value is 0.0171 µM.

And the “apparent Kd” value [4]?
Its value is 0.016 µM.

Which “apparent Kd” value [3] does the source give for “AUCGUACCUGAAGAUACCAGCAUGUGAUCAUAACAUGAGGAUCACCCAUGUAAUCAGUGAUGCCCUUGGCAGCUUGAUCGGUACA” here?
Its value is 0.0408 µM.

What about the “apparent Kd” value [4] of the same sequence?
The value was 0.0192 µM.

How did the “apparent Kd” value [3] turn out when “CCGAACAUGAGGAUCACCCAUGUUAGGGAUACCAGCCCAGACAUGGGCCCUUGGCAGCUCUAUAGCUGACGAAAGUCAGCAUCGG” was run?
Its value is 0.0585 µM.

And the “apparent Kd” value [4]?
The value was 0.0305 µM.

With “UGUCUAGUAAUCGAUACCAGCUACAUGAGGAUCACCCAUGUAGUUCGAACGGCCGCAUGUAGCCCUUGGCAGCGAAUAGUUACAU” as the sequence, how does the “apparent Kd” value [1] read?
Its value is 0.0189 µM.

And the “apparent Kd” value [2]?
Its value is 0.0527 µM.

“UGACAUUGCUGCGAUACCAGACAUGAGGAUCACCCAUGUGCCAAAUAAACGUACAUAAAUGUCCCUUGGCAGCGCAGCAAUGUCU” was tested. Which “apparent Kd” value [1] did it give?
Its value is 0.0644 µM.

What about the “apparent Kd” value [2] of the same sequence?
Its value is 0.752 µM.

What does the source list for “AAUUUGUCGGGUGAUACCAGCCUCGGCGCGUCUCGCGCUGAACAUGAGGAUCACCCAUGUGGCCCUUGGCAGCACAUGACAAAUC”?
apparent Kd [3]: 0.67 µM; apparent Kd [4]: 0.0382 µM

What does the source list for “UGUAACAUGAGGAUCACCCAUGUAAGUGAUACCAGAUAAGUAGUAGUCCCUUGGCAGCAUAUUGGGAAAGUGUAUAGUCUAUAUU”?
apparent Kd [3]: 0.0572 µM; apparent Kd [4]: 0.0556 µM

Which results are given for “CAAGAAGUAACUGAUACCAGUGUACUGACAUGAGGAUCACCCAUGUUGGGUUUUGUUGUACACCCUUGGCAGCAGAAUCUUCUUG”?
apparent Kd [1]: 0.0668 µM; apparent Kd [2]: 0.0905 µM

For “CAUACUUUAGUAUGACAUGUGGGCAGUGAUACCAGAUACGAAAGUAUCCCUUGGCAGCACAACAUGAGGAUCACCCAUGUAAUUA”, which “apparent Kd” value [3] is on record?
The value was 0.0296 µM.

And the “apparent Kd” value [4]?
The value was 0.0592 µM.

Which results are given for “UGUAACAUGAGGAUCACCCAUGUAAGUGAUACCAGAUAAGUAGUAGUCCCUUGGCAGCAUAUUGGGAAAGUGUAUAGUCUAUACG”?
apparent Kd [3]: 0.0528 µM; apparent Kd [4]: 0.0651 µM

Which “apparent Kd” value [3] does the source give for “UCGUGUGUUUCGGAUACCAGUGAAAUCGAUACAUGAGGAUCACCCAUGUGAGAGGAUGUACACCCUUGGCAGCUGGCUGUUGCGG” here?
The value was 0.0424 µM.

What about the “apparent Kd” value [4] of the same sequence?
Its value is 0.0427 µM.

Which results are given for “CCUGCGUUUCUUUUCUUUCGCAGGAAUGAUACCAGUAGGGAAACCUACCCUUGGCAGCAUGGGUAACAUGAGGAUCACCCAUGUU”?
apparent Kd [3]: 0.473 µM; apparent Kd [4]: 0.0822 µM
